Data from ChEMBL document CHEMBL2331259, “Design, synthesis, biological evaluation and molecular modeling studies of 1-aryl-6-(3,4,5-trimethoxyphenyl)-3(Z)-hexen-1,5-diynes as a new class of potent antitumor agents” (Eur J Med Chem, 2013).
Calls of active or inactive are those of the source. The calls are words filed in the database; no cut-off is given here.

Legend:
SK-HEP1 = experiment: Cytotoxicity against human SKHEP1 cells assessed as growth inhibition; assay type: functional, cell-based
[1] = Cytotoxicity against human CE81T cells assessed as growth inhibition; assay type: functional, cell-based
SAS = experiment: Cytotoxicity against human SAS cells assessed as growth inhibition; assay type: functional, cell-based
HeLa = experiment: Cytotoxicity against human HeLa cells assessed as growth inhibition; assay type: functional, cell-based
[2] = Cytotoxicity against human BT-483 cells assessed as growth inhibition; assay type: functional, cell-based
A549 = experiment: Cytotoxicity against human A549 cells assessed as growth inhibition; assay type: functional, cell-based
PC-3 = experiment: Cytotoxicity against human PC3 cells assessed as growth inhibition; assay type: functional, cell-based
AGS = experiment: Cytotoxicity against human AGS cells assessed as growth inhibition; assay type: functional, cell-based
BT-483 [3] = experiment: Induction of DNA damage in human BT-483 cells assessed as gamma H2AX phosphorylation at Ser139 at 1 uM after 24 hrs by Western blot analysis; assay type: functional, cell-based
In short: (§1)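 BT483 cells treated 24 h with vehicle (1% DMSO) or compound at various concentrations, PBS-washed and lysed. 50 μg protein run on 15% SDS-PAGE, transferred to PVDF, blocked overnight at 4 °C in 5% nonfat milk. Probed 2 h at room temperature with monoclonal anti-Caspase-3, anti-PARP, anti-phospho-γ-H2AX or anti-β-actin, then secondary IgG (1:5000). ECL detection. Irinotecan served as positive control.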

BT-483 [4] = experiment: Antitumor activity against human BT-483 cells xenografted in nude mouse assessed as decrease in tumor growth at 20 mg/kg/day, ip for 2 weeks measured every 3 days by caliper analysis; assay type: functional, organism-based
In short: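 Nude mice (male, 6–8 weeks, 20–25 g, SPF) inoculated s.c. in left flank with 1×10^6 BT483 cells in 50% matrigel. Treatment began at tumor volume ~20 mm³: i.p. daily for 2 weeks versus DMSO vehicle (n = 5 vehicle, n = 6 treated). Caliper measurement every 3 days from first dose; volume = width × length × height. Mean ± SEM.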

[5] = target: T1, Tubulin alpha (Homo sapiens) (UniProt P0DPH7+P68366+Q71U36+P68363+Q9BQE3+Q6PEY2+A6NHL2+Q9NY65); experiment: Binding affinity to Tubulin alpha/beta in human BT-483 cells assessed as microtubule depolymerization at 1 uM after 6 hrs by immunofluorescence analysis; assay type: cell-based
In short: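 BT483 cells held at 4 °C for 4 h to depolymerize microtubules, then incubated at 37 °C for 6 h in medium with DMSO or 1 μM compound. Cells fixed, immunostained with anti-tubulin antibody to view microtubule distribution; nuclei counterstained with DAPI.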

BT-483 [6] = experiment: Induction of DNA damage in human BT-483 cells assessed as gamma H2AX phosphorylation at Ser139 at 1 to 10 uM after 24 hrs by Western blot analysis; assay type: functional, cell-based; in short: as §1
BT-483 [7] = experiment: Induction of apoptosis in human BT-483 cells assessed as PARP cleavage at 1 uM after 24 hrs by Western blot analysis; assay type: functional, cell-based; in short: as §1
BT-483 [8] = experiment: Induction of apoptosis in human BT-483 cells assessed as increase in caspase 3 activity at 1 uM after 24 hrs by Western blot analysis; assay type: functional, cell-based; in short: as §1
[9] = Cell cycle arrest in human BT-483 cells assessed as accumulation of cells at subG1 phase at 0.2 uM after 24 hrs by flow cytometric analysis; assay type: functional, cell-based
In short: (§2)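 BT-483 cells exposed to DMSO or 0.2 μM compound for 12 and 24 h, harvested, PBS-rinsed, fixed in 80% ethanol and stored at -20 °C. DNA-fluorescence flow cytometry used for cell cycle distribution, including G2/M and sub-G1 fractions.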

[10] = Cell cycle arrest in human BT-483 cells assessed as accumulation of cells at G2/M phase at 0.2 uM after 12 hrs by flow cytometric analysis; assay type: functional, cell-based; in short: as §2
[11] = target: T1, Tubulin alpha (Homo sapiens); experiment: Binding affinity to Tubulin alpha/beta in human BT-483 cells assessed as microtubule depolymerization at 3.6 uM after 6 hrs by immunofluorescence analysis; assay type: cell-based

## COc1cc(C#C/C=C\C#Cc2cc(C(F)(F)F)ccc2N)cc(OC)c1OC
SK-HEP1
  IC50: 28.3 µM
[1]
  IC50: 21 µM
SAS
  IC50: 15.8 µM
HeLa
  IC50: 24.8 µM
[2]
  IC50: 21.2 µM
A549
  IC50: 12.4 µM

## COc1cc(C#C/C=C\C#Cc2ccccc2N)cc(OC)c1OC
SK-HEP1
  IC50: 0.2 µM
[1]
  IC50: 8.98 µM
SAS
  IC50: 4.53 µM
HeLa
  IC50: 0.64 µM
PC-3
  IC50: 0.73 µM
[2]
  IC50: 1.98 µM
AGS
  IC50: 0.98 µM
A549
  IC50: 0.57 µM

## COc1cc(C#C/C=C\C#Cc2ccccc2SC)cc(OC)c1OC
SK-HEP1
  IC50: 13.3 µM
[1]
  IC50: 13.9 µM
SAS
  IC50: 12.8 µM
HeLa
  IC50: 15.9 µM
PC-3
  IC50: 17.4 µM
[2]
  IC50: 15.2 µM
AGS
  IC50: 9.53 µM
A549
  IC50: 11.7 µM

## CCc1c2c(nc3ccc(OC(=O)N4CCC(N5CCCCC5)CC4)cc13)-c1cc3c(c(=O)n1C2)COC(=O)[C@]3(O)CC
BT-483 [3]
  Activity: Active

## COc1cc(C#C/C=C\C#Cc2ccccn2)cc(OC)c1OC
BT-483 [4]
  Activity: Active
[5]
  Activity: Active
BT-483 [6]
  Activity: Active
BT-483 [7]
  Activity: Active
BT-483 [8]
  Activity: Active
[9]
  Activity: Active
[10]
  Activity: Active
SK-HEP1
  IC50: 0.43 µM
[1]
  IC50: 6.87 µM
SAS
  IC50: 1.16 µM
HeLa
  IC50: 0.39 µM
PC-3
  IC50: 0.51 µM
[2]
  IC50: 0.86 µM
AGS
  IC50: 0.13 µM
A549
  IC50: 3.99 µM

## COc1ccc(C#C/C=C\C#Cc2cc(OC)c(OC)c(OC)c2)c([N+](=O)[O-])c1
SK-HEP1
  IC50: 4.28 µM
[1]
  IC50: 6.32 µM
SAS
  IC50: 0.65 µM
HeLa
  IC50: 2.26 µM
PC-3
  IC50: 3.79 µM
[2]
  IC50: 4.53 µM
AGS
  IC50: 2.78 µM
A549
  IC50: 5.95 µM

## COc1cc2c(c(OC)c1OC)-c1ccc(OC)c(=O)cc1[C@@H](NC(C)=O)CC2 [COLCHICINE]
SK-HEP1
  IC50: 0.78 µM
[1]
  IC50: 1.78 µM
SAS
  IC50: 3.5 µM
HeLa
  IC50: 0.66 µM
PC-3
  IC50: 0.06 µM
[2]
  IC50: 1.45 µM
AGS
  IC50: 0.05 µM
A549
  IC50: 0.07 µM

## COc1cc(C#C/C=C\C#Cc2ccccc2[N+](=O)[O-])cc(OC)c1OC
SK-HEP1
  IC50: 1.34 µM
[1]
  IC50: 6.91 µM
SAS
  IC50: 1.37 µM
HeLa
  IC50: 1.89 µM
PC-3
  IC50: 4.56 µM
[2]
  IC50: 4.24 µM
AGS
  IC50: 4.66 µM
A549
  IC50: 5.71 µM

## COc1cc(C#C/C=C\C#Cc2ccccc2C#N)cc(OC)c1OC
SK-HEP1
  IC50: 1.2 µM
[1]
  IC50: 6.39 µM
SAS
  IC50: 10.6 µM
HeLa
  IC50: 1.07 µM
PC-3
  IC50: 8.68 µM
[2]
  IC50: 10.5 µM
AGS
  IC50: 4.56 µM
A549
  IC50: 0.79 µM

## COc1ccc(C#C/C=C\C#Cc2cc(OC)c(OC)c(OC)c2)c(N)c1
SK-HEP1
  IC50: 5.23 µM
[1]
  IC50: 30 µM
SAS
  IC50: 12.3 µM
HeLa
  IC50: 5 µM
PC-3
  IC50: 11.7 µM
[2]
  IC50: 9.56 µM
AGS
  IC50: 5.75 µM
A549
  IC50: 6.42 µM

## COc1ccc(C#C/C=C\C#Cc2cc(OC)c(OC)c(OC)c2)c(OC)c1
SK-HEP1
  IC50: 14.4 µM
[1]
  IC50: 17.4 µM
HeLa
  IC50: 12.8 µM
PC-3
  IC50: 22.9 µM

## COc1ccccc1C#C/C=C\C#Cc1cc(OC)c(OC)c(OC)c1
SK-HEP1
  IC50: 0.34 µM
[1]
  IC50: 6.95 µM
SAS
  IC50: 9.88 µM
HeLa
  IC50: 0.57 µM
PC-3
  IC50: 0.62 µM
[2]
  IC50: 1.23 µM
AGS
  IC50: 0.78 µM
A549
  IC50: 0.52 µM

## Nc1ccccc1C#C/C=C\C#Cc1ccccc1C(F)(F)F
[11]
  Activity: Active
SK-HEP1
  IC50: 6.68 µM
[1]
  IC50: 2.91 µM
SAS
  IC50: 5.83 µM
HeLa
  IC50: 5.49 µM
PC-3
  IC50: 8.26 µM
[2]
  IC50: 8.56 µM
AGS
  IC50: 8.24 µM
A549
  IC50: 6.57 µM
